HTRA1 inhibitor: blocks human HTRA1 serine peptidase | recombinant HTRA1, FP-rhodamine activity-based probe, fluorescence polarization | AID 504803 | Q92743 | inhibition, % at 5.96 µM | 340,000 tested, 0.5% active; in the data active means inhibition above about 36%
Target sequence (Q92743 whole entry, looked up): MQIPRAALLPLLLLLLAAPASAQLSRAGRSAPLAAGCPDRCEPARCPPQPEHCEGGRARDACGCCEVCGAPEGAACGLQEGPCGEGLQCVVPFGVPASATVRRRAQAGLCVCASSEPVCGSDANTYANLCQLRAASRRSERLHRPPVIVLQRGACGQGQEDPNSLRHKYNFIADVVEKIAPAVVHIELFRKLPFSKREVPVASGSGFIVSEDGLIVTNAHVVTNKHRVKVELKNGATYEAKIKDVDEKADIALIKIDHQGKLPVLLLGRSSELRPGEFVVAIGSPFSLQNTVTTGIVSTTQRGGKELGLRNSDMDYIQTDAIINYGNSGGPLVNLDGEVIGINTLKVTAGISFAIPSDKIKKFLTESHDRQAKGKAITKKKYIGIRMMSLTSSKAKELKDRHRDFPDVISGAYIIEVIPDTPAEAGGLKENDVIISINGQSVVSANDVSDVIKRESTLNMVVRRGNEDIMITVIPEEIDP
PAFAH1B3 FP inh: blocks human PAF acetylhydrolase 1B catalytic subunit 3; Q15102; recombinant PAFAH1B3, FP-rhodamine probe, fluorescence polarization; inhibition, % at 3.39 µM; 340,000 tested, 0.28% active;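 active means inhibition above the screen-wide average of all tested compounds plus 3 SD, cut at about 25% in these data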
PAFAH1B2 inh: blocks human PAF acetylhydrolase 1b catalytic subunit 2. P68402. recombinant PAFAH1B2, FP-rhodamine activity probe, fluorescence polarization. inhibition, % at 3.39 µM. 340,000 tested, 1.2% active. AID 492953;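 active means inhibition above the mean of all tested compounds plus 3 SD, cut at about 24% in these data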
PAFAH2 FP inh: PAFAH2 (human) inhibition; recombinant PAFAH2, FP-rhodamine activity probe, fluorescence polarization; inhibition, % at 3.39 µM; 340,000 tested, 0.99% active;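 active means inhibition above the mean over all tested compounds plus 3 SD, cut at about 30% in these data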;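 further: inhibitors block probe labeling of enzyme so polarization drops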
ABHD4 inh: inhibitors of mouse ABHD4; Q8VD66; purified mABHD4, FP-Rh probe fluorescence polarization; inhibition, % at 8.92 µM; 370,000 tested, 0.54% active;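 active means inhibition exceeding the mean over every tested compound plus 3 SD, cut at about 30% in these data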
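Material: mouse ABHD4 enzyme, wild type; Benchmarks: S159A mutant high control, sample median low control; Buffer or medium: HEPES pH 7.0, NaCl, Pluronic buffer; Signal: fluorescence polarization; Read-out: percent inhibition of probe binding, normalized to plate controls; Timing: pre-incubation 45 min, probe exposure 60 min, at 25 °C; Dosing: 8.92 µM, single dose.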
pPAFAH inh: inhibitors of human plasma PAF acetylhydrolase (pPAFAH) | Q13093 | recombinant pPAFAH, FP-rhodamine probe fluorescence polarization | inhibition, % at 3.39 µM | 330,000 tested, 1.5% active;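 active means inhibition above the mean inhibition across the screen plus 3 SD, cut at about 25% in these data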;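 further: inhibitors block binding of the rhodamine activity-based probe so polarization drops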
PAFAH2 confirm: confirmation of human PAFAH2 inhibitors | shares compounds with PAFAH2 FP inh | recombinant PAFAH2, FP-rhodamine activity probe, fluorescence polarization | inhibition, % at 3.39 µM | 2,300 tested, 65% active | AID 493030;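 active means mean inhibition over three repeats above a set limit taken from the earlier primary screen, cut at about 30% in these data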;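 further: inhibitor blocks binding of rhodamine activity probe so polarization falls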
Large screens that a line does not name were inactive (follow-up assays come after a bar, where shown). Compounds with a hit are over-represented: about 2.8% of the library has one in this group of screens.

O=C(COC(=O)C1CC1)NCc1ccc(Cl)cc1Cl	PAFAH2 FP inh 64.2 | PAFAH2 confirm 46.1
CCC(=O)Nc1ccc(NC(=S)NC(=O)/C=C/c2ccco2)cc1	none
O=C(Nc1ccccc1C(=O)O)c1cc(S(=O)(=O)N2CCCCCC2)ccc1Cl	none
O=C(CCS(=O)(=O)c1ccc(Br)cc1)N1CCN(c2ccc(F)cc2)CC1	PAFAH2 FP inh 39.4 | PAFAH2 confirm inactive
N#C/C(=C\c1c(Cl)cccc1Cl)c1nc2ccccc2o1	PAFAH2 FP inh 32.9 | PAFAH2 confirm 33.5
O=C1c2cccc3cccc(c23)C(=O)N1OS(=O)(=O)c1ccc(Cl)cc1	PAFAH2 FP inh 33.2 | PAFAH2 confirm 34.4
COc1ccc(/C=C/C(=O)Nc2ccc(N3CCOCC3)cc2)cc1	none
COc1cc(C(=O)OCC(=O)Nc2cccc(S(=O)(=O)N3CCOCC3)c2)ccc1OCC(C)C	PAFAH2 FP inh 46.4 | PAFAH2 confirm 43.7
COc1ccc(OC)c(C2C(C#N)=C(N)Oc3cc(C)[nH]c(=O)c32)c1 (stereo unspecified)	none
CCS(=O)(=O)NCc1ccc2c(c1)cc(C)n2C	none
O=C(OCc1ccccc1)[C@H](Cc1ccccc1)NC(=O)[C@@H]1CC=C[C@@H]2CCN(C3CCCCC3)C(=O)[C@@H]21	none (no result: HTRA1 inhibitor, PAFAH1B3 FP inh, PAFAH1B2 inh, PAFAH2 FP inh, pPAFAH inh)
O=C(/C(=N\Nc1ccc([N+](=O)[O-])cc1)Sc1nnnn1-c1ccccc1)c1ccccc1	none
Cc1ccc(S(=O)(=O)N2CCOCC2)cc1NC(=O)COC(=O)c1ccc(Br)cc1	PAFAH2 FP inh 41.7 | PAFAH2 confirm 30.6
COc1ccc(C(=O)OCC(=O)Nc2cc(S(=O)(=O)N3CCOCC3)ccc2N2CCCC2)cc1	PAFAH2 FP inh 38.5 | PAFAH2 confirm 33.1
O=[N+]([O-])c1cccc(S(=O)(=O)Nc2nc3ccccc3nc2Nc2cccc(S(=O)(=O)N3CCCCC3)c2)c1	PAFAH2 FP inh 44.5 (no result: pPAFAH inh) | PAFAH2 confirm inactive
N/C(=N\OC(=O)c1ccc2c(c1)OCO2)c1ccc(Cl)cc1	PAFAH2 FP inh 33.1 | PAFAH2 confirm 30.4
CCN(CC)C(=O)CSc1nc2c(sc(=S)n2-c2ccccc2OC)c(=O)n1-c1ccccc1	PAFAH2 FP inh 38.2 | PAFAH2 confirm inactive
COc1ccc(/C=C2\Oc3cc(OCC(=O)N4CCC[C@H]4C(=O)O)ccc3C2=O)c(OC)c1	none (no result: ABHD4 inh)
CC(=O)N1C(C)(C)CC(=NOC(=O)c2ccccc2)CC1(C)C	PAFAH2 FP inh 67.2 | PAFAH2 confirm 57.0
CCCc1cc(=O)n(-c2nc3ccccc3s2)[nH]1	none
CN1Cc2nnn(Cc3ccccc3)c2-c2cc(N3CCCCC3)ccc2S1(=O)=O	none (no result: HTRA1 inhibitor, PAFAH1B3 FP inh, PAFAH1B2 inh, PAFAH2 FP inh, pPAFAH inh)
O=C(CNc1ccc(Cl)c(C(F)(F)F)c1)N1CCN(S(=O)(=O)c2ccccc2)CC1	PAFAH2 FP inh 44.9 (no result: pPAFAH inh) | PAFAH2 confirm inactive
Nn1c(SCC(=O)Nc2nccs2)nnc1-c1cc(-c2ccccc2)n[nH]1	none (no result: HTRA1 inhibitor, PAFAH1B3 FP inh, PAFAH1B2 inh, PAFAH2 FP inh, pPAFAH inh)
COc1cc(C(=O)OCC(=O)Nc2cc(S(=O)(=O)N3CCOCC3)ccc2C)ccc1OCC(C)C	PAFAH2 FP inh 57.7 | PAFAH2 confirm 49.2
Cc1cccc(NC(=O)CN2CCN(CC(=O)NCc3ccc(Cl)cc3Cl)CC2)c1C	none
Cc1ccc(C(=O)OCC(=O)NCc2ccc(Cl)cc2Cl)o1	PAFAH2 FP inh 55.8 | PAFAH2 confirm 41.6
Nc1cc(C(=O)OCC(=O)Nc2cccc(S(=O)(=O)N3CCOCC3)c2)ccc1Cl	PAFAH2 FP inh 64.8 | PAFAH2 confirm 57.6
CCOC(=O)[C@]12CCCCC/C=C\1N(CCc1ccc(Cl)cc1)C(=O)[C@H]2CC(=O)N1CCN(C(=O)C2CC2)CC1	none (no result: HTRA1 inhibitor, PAFAH1B3 FP inh, PAFAH1B2 inh, PAFAH2 FP inh, pPAFAH inh)
Cc1cc(Nc2cccc(Br)c2)c2ccccc2n1	PAFAH2 FP inh 49.9 | PAFAH2 confirm inactive
CCOC(=O)c1ccc(CC(=O)c2oc3cc(O)ccc3c2C)o1	none
CCCC(=O)C1=C(O)C(C(=O)OC)C(C)(C)CC1=Nc1ccc(N)cc1 (stereo unspecified)	none
O=S(=O)(c1ccc(N2CCOCC2)cc1)N1CCOCC1	none
O=c1cc(-c2ccccc2)oc2cc(O)ccc12	none (no result: pPAFAH inh)
